The values that follow come from ChEMBL document CHEMBL2385076, “Discovery of 2-((1H-benzo[d]imidazol-1-yl)methyl)-4H-pyrido[1,2-a]pyrimidin-4-ones as novel PKM2 activators” (Bioorg Med Chem Lett, 2013).

Data set [1] can be described thus: Passive permeability from apical to basolateral side of dog RRCK cells. The note with it: MDCK, read-out: permeability. The class given is ADME, cell-based, Canis lupus familiaris, MDCKII-LE.
Data set [2] can be described thus: Intrinsic clearance in human liver microsomes. The class given is ADME, Microsome. As to conditions: read-out: CLH.
Data set [3] addresses T1, Pyruvate kinase PKM (Homo sapiens, UniProt P14618). The data set is described as follows: Activation of human PKM2 assessed as production of ATP at infinite concentration after 10 mins by lactate dehydrogenase-coupled enzyme assay relative to FBP. The essentials:
(§1)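 Coupled to lactate dehydrogenase, NADH loss read as the drop in absorbance at 340 nm. Reaction: 2nM human PKM2 (cleaved N-term his, 1-531), 2 mM PEP, 0.35 mM NADH, 4 units/mL LDH in 50 mM Tris pH 7.5 with KCl and 5 mM MgCl2. Compound preincubated 10 minutes at 32 °C, then 0.5mM ADP starts the reaction. Duplicates; 10-point curves; asymptote max = % activation at infinite concentration.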
Target sequence in this assay (P14618 2-531 limits assumed): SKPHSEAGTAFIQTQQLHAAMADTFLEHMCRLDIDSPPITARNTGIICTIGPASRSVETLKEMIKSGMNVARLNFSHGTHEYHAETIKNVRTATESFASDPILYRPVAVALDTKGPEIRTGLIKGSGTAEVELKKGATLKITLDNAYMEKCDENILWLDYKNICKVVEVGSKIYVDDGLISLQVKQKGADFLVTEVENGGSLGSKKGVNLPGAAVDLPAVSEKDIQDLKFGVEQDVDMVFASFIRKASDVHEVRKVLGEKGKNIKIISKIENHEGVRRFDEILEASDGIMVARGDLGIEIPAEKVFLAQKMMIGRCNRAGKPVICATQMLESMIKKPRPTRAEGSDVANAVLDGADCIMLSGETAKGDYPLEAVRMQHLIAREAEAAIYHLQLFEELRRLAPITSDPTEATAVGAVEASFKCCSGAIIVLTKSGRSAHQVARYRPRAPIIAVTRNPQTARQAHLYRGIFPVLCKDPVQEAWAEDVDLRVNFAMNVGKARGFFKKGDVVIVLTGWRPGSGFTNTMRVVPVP

For data set [4], the target named is T1, Pyruvate kinase PKM. The experiment in a line: Activation of human PKM2 assessed as production of ATP at 10 uM after 10 mins by lactate dehydrogenase-coupled enzyme assay. The procedure, abridged:
as §1
Target sequence in this assay (P14618 2-531 limits assumed): as above

A short description of data set [5]: Kinetic solubility of the compound at pH 7.4. The class given is physicochemical. As to conditions: buffer, read-out: Kinetic_solubility.
The subject of another data set is HT-29. The data set is described as follows: Antiproliferative activity against human HT-29 cells at 10 uM after 5 days. In kind it is functional. As to conditions: HT-29, 120 h. The essentials:
(§2)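 Cells plated in Optimem-GlutaMax medium and cultured overnight before exposure to 10 µM compound. Viability measured with CytoTox-Glo after 5 days of treatment.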

The subject of the next data set is JHH2. The experiment in a line: Antiproliferative activity against human JHH2 cells at 10 uM after 5 days. In kind it is functional, cell-based. The procedure, abridged: as §2
The subject of the next data set is SNU-182. The data set is described as follows: Antiproliferative activity against human SNU182 cells at 10 uM after 5 days. In kind it is functional, cell-based. The essentials:
as §2

In another data set the test system is SNU-449. The experiment in a line: Antiproliferative activity against human SNU449 cells at 10 uM after 5 days. The class given is functional, cell-based. The procedure, abridged: as §2
The target of data set [6] is T1, Pyruvate kinase PKM. The experiment in a line: Activation of PKM2 in human Snu182 cells assessed as extracellular acidification rate at 10 uM after 18 hrs. The class given is cell-based. The procedure, abridged:
(§3)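 Snu182 cells seeded at 12k/well in RPMI with 10% FBS and 2 mM glutamine, cultured overnight, then given 10 µM compound for 18 h at 37°C, 5% CO2. Medium switched to XF DMEM with 5 mM glucose plus 10 µM compound; OCR and ECAR measured on a Seahorse XF96 analyzer.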
Target sequence in this assay (P14618 2-531 limits assumed): as above

For data set [7], the target named is T1, Pyruvate kinase PKM. The experiment in a line: Activation of PKM2 in human Snu182 cells assessed as oxygen consumption rate at 10 uM after 18 hrs. In kind it is cell-based. The procedure, abridged: as §3
Target sequence in this assay (P14618 2-531 limits assumed): as above
The target in data set [8] is T1, Pyruvate kinase PKM. The data set is described as follows: Activation of PKM2 in human Huh7 cells assessed as formation of enzyme tetramers. The class given is cell-based. As to conditions: Huh-7.
Target sequence in this assay (P14618 2-531 limits assumed): as above
Data set [9] deals with T1, Pyruvate kinase PKM. The data set is described as follows: Activation of PKM2 in human Huh7 cells assessed as production of pyruvate and ATP by fluorescence assay. The class given is cell-based, Huh-7. The essentials: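 Huh7 hepatocellular carcinoma cells were treated with compound and lysed, and the lysate was given PEP and ADP. The pyruvate formed was oxidized by pyruvate oxidase, and the fluorescence, proportional to pyruvate, was read as cellular pyruvate kinase activity.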
Target sequence in this assay (P14618 whole entry): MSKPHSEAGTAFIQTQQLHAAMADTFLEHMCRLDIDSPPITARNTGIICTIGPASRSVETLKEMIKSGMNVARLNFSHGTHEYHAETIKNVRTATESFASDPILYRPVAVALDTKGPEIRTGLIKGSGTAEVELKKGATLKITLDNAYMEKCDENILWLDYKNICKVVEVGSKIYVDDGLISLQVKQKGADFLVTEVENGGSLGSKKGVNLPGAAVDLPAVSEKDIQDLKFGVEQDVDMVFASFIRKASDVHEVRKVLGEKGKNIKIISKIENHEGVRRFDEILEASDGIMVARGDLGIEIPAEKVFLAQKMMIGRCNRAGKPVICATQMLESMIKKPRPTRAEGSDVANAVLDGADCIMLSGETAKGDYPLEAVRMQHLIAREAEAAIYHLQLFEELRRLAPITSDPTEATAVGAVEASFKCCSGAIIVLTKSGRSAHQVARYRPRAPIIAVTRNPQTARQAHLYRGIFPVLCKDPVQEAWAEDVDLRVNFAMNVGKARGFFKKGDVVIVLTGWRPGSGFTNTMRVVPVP

The test system of another data set is HuH-1 (human). The data set is described as follows: Antiproliferative activity against human HuH1 cells at 10 uM after 5 days.
Data set [10] deals with T1, Pyruvate kinase PKM. The experiment in a line: Activation of human PKM2 assessed as production of ATP at 10 uM after 10 mins by high-throughput screening assay relative to control. The essentials: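 High-throughput screen in which PKM2 activity was read as ATP production by luminescence, reported as % activation at 10 µM.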
Target sequence in this assay (P14618 2-531 limits assumed): as the sequence (P14618 2-531 limits assumed) above

Broadly, the inhibition is the share of the control response that was lost under treatment. Low values mean a response near the control, high ones a response far below the control. Broadly, the EC50 is the concentration giving half of the maximal effect.

Converted amounts (≈) assume the structure as drawn. The source made the active and inactive calls. The rule behind the calls is not given here.

Take `CCc1ccc(C)n2c(=O)cc(Cn3cnc4ccccc43)nc12`: the Papp A→B in [1] stood at 162 nm/s. Besides, the microsomal CLint in data set [2] amounted to 184 µL/min/mg. In addition, the max activation at Pyruvate kinase PKM [3] is 135%.
Consider `CCc1nn2c(=O)cc(Cn3cnc4ccccc43)nc2s1`, for which the Papp A→B in [1] stood at 176 nm/s. The microsomal CLint in data set [2] was found to be 8 µL/min/mg. In addition, the max activation at Pyruvate kinase PKM [3] was determined as 140%.
Turning to `Cc1ccc2nc(Cn3c(C)nc4ccccc43)cc(=O)n2c1`, the max activation at Pyruvate kinase PKM [4] was found to be 73%.
On to `Cc1sc2nc(Cn3cnc4ccccc43)cc(=O)n2c1C`, for which the solubility kinetic in data set [5] stood at 141 µM (≈ 43.8 µg/mL). The Papp A→B in [1] was found to be 229 nm/s. Moreover, the microsomal CLint in [2] worked out at 12.5 µL/min/mg. On Pyruvate kinase PKM [3], the max activation is 160%.
As to `COc1cccc(NS(=O)(=O)c2cc3c(cc2Cl)NC(=O)CO3)c1`, the solubility kinetic in data set [5] was 8.6 µM (≈ 3.17 µg/mL). Moreover, in [1], the Papp A→B was 88 nm/s. Moreover, the microsomal CLint in [2] amounted to 22.4 µL/min/mg. Moreover, the max activation on Pyruvate kinase PKM [3] was found to be 108%. In addition, the inhibition at 10 µM in the data set with HT-29 amounted to 26.8%. Also, the result in the data set with JHH2, in the data set with SNU-182, in the data set on SNU-449 and in the data set on HuH-1 (human) was inactive. Further, the Activity at Pyruvate kinase PKM [6] came out at 91.4%; at Pyruvate kinase PKM [7], 85.7%. In addition, on Pyruvate kinase PKM [8], the outcome was Active. Also, the EC50 on Pyruvate kinase PKM [9] was 0.022 µM.
Take `O=c1cc(Cn2cnc3ccccc32)nc2ccc(Cl)cn12`: in data set [5], the solubility kinetic stood at 558 µM (≈ 173 µg/mL). In data set [1], the Papp A→B came out at 222 nm/s. Further, the microsomal CLint in [2] was below 8 µL/min/mg. Besides, the max activation on Pyruvate kinase PKM [3] was determined as 156%.
`Cc1cn2c(=O)cc(Cn3cnc4ccccc43)nc2s1`: the Papp A→B in data set [1] is 143 nm/s. The microsomal CLint in data set [2] was 8 µL/min/mg. Also, on Pyruvate kinase PKM [3], the max activation turned out to be 189%.
For `O=c1cc(Cn2cnc3ccccc32)nc2scc(-c3ccccc3)n12` the same measures were 115 nm/s, 8 µL/min/mg and 167%.
Consider `Cc1ccc2nc(Cn3cnc4ccccc43)cc(=O)n2c1`, for which, on Pyruvate kinase PKM [3], the max activation was found to be 149%.
On to `Cc1ccc2nc(Cn3c(Cc4ccccc4)nc4ccccc43)cc(=O)n2c1`, for which, on Pyruvate kinase PKM [10], the Activity stood at 155%. Besides, the max activation on Pyruvate kinase PKM [3] came to 148%.
Consider `Cc1csc2nc(Cn3cnc4ccccc43)cc(=O)n12`, for which, in data set [5], the solubility kinetic amounted to 117 µM (≈ 34.7 µg/mL). The Papp A→B in data set [1] was found to be 234 nm/s. In addition, the microsomal CLint in data set [2] turned out to be 8 µL/min/mg. In addition, the max activation at Pyruvate kinase PKM [3] was found to be 136%.
The matching figures for `O=c1cc(Cn2cnc3ccccc32)nc2sccn12`: 569 µM (≈ 161 µg/mL), 173 nm/s, 8 µL/min/mg and 162%.
The matching figures for `Cc1cccn2c(=O)cc(Cn3cnc4ccccc43)nc12`: 529 µM (≈ 154 µg/mL), 242 nm/s, 17.8 µL/min/mg and 172%.
As to `Cc1ccn2c(=O)cc(Cn3cnc4ccccc43)nc2c1`, the solubility kinetic in data set [5] was 586 µM (≈ 170 µg/mL). For the same compound, the Papp A→B in [1] stood at 213 nm/s. In addition, the microsomal CLint in [2] came out at 13.3 µL/min/mg. The max activation on Pyruvate kinase PKM [3] turned out to be 161%.
As to `COc1ccc2nc(Cn3cnc4ccccc43)cc(=O)n2c1`, the solubility kinetic in data set [5] was determined as 580 µM (≈ 178 µg/mL). Moreover, the Papp A→B in data set [1] amounted to 258 nm/s. In addition, the microsomal CLint in [2] was below 8 µL/min/mg. Further, at Pyruvate kinase PKM [3], the max activation came to 123%.
For the compound `O=c1cc(Cn2cnc3ccccc32)nc2ccccn12`, the max activation on Pyruvate kinase PKM [3] turned out to be 161%.
